High-throughput results (PubChem)
Most compounds without a hit are left out; they make up all but 3.9% or so of the library.
FLuc stim CS: affects firefly luciferase, flagging false hits in luciferase stimulation screens; P08659; ATPlite luciferase biochemical, luminescence, 10 min; 0 = ATP-free wells, 1 = DMSO control; activation factor at 10 µM; 200,000 tested, under 10 active; AID 1027;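 active = luciferase activation factor, scaled between plate controls, of at least 2 with compound at 10 µM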
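Material: Luciferase/luciferin reagent mix; Doses: test compounds dosed from 2 mM stocks in 100% DMSO; Schedule: 10 min incubation after luciferase reagent addition, room temperature; Measured by: luminescence from luciferase reaction; Read-out: luminescence gain marking luciferase activators.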
Rad51 HR inh: Rad51 (human) homologous recombination inhibition. AID 1385. hRad51 DNA strand exchange, fluorescence dequenching. 200,000 tested, 0.085% active. Q06609. inhibition, % at 10 µM;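 active = inhibition above 40% at the single screening dose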
Target sequence (Q06609 whole entry, looked up): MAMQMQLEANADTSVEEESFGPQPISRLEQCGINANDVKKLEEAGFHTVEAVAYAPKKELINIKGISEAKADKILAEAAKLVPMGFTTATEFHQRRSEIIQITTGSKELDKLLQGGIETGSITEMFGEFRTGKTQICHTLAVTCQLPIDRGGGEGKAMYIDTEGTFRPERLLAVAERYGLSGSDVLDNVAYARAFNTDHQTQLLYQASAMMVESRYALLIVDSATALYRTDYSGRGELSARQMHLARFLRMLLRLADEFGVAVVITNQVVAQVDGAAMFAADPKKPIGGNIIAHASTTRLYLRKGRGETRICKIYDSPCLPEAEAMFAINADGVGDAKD
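System: human Rad51 nucleoprotein filaments preassembled on unlabelled ssDNA. Reagent: labelled 47-mer dsDNA for strand exchange. Schedule: 30-min compound preincubation and 15-min exchange, both room temperature. Measured by: FRET fluorescence dequenching, excitation 485 nm, emission 520 nm. Read-out: Fluorescence-based percent inhibition, control- and blank-normalised. Benchmarks: plate controls and plate blanks.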
STAT1 activator: STAT1 signaling activation; activation (% of control), % at 5.5 µM; 200,000 tested, 2.6% active; AID 932; NIH 3T3 STAT1-luciferase reporter, IFN-gamma, luminescence; 100% = IFN-gamma alone, no compound;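 active = activation above the screen-wide mean activation plus 3 SD, cut at about 130% in these data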
APP 5'UTR act: activates APP 5'UTR luciferase reporter | SH-SY5Y APP 5'UTR luciferase reporter, luminescence; zero percent = DMSO vehicle wells | activation, % at 2 µM | 190,000 tested, 1% active | AID 1276;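 active = activation above a set limit, based on mean plus 3 SD of controls, cut at about 140% in these data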
FLuc inhib CS: counter-screen for luciferase assay inhibitors: firefly luciferase inhibition. 200,000 tested, 1.5% active. AID 1006. ATPLite firefly luciferase biochemical luminescence, 10 min. inhibition, % at 10 µM;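 active = inhibition above about 50% when tested at 10 µM, limit read from the data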
NF-kB neuron act: compounds increasing NF-kB expression in human neuronal cells; NF-kB reporter expression; hits give high values; fold change at 12.5 µM; 190,000 tested, 1.6% active; AID 1239; in the data active = fold change above about 3.3
Numbers stand for hits; - = inactive; . = no result given.

SMILES | FLuc stim CS | Rad51 HR inh | STAT1 activator | APP 5'UTR act | FLuc inhib CS | NF-kB neuron act
Cn1c(CNc2ccccc2)nc2ccccc21 | - | - | 132 | - | - | -
Cc1cc(NC(=O)c2ccccc2)sc1C | - | - | 131.2 | 154.5 | 63.5 | 5.31
Cc1cc2nn(-c3ccccc3)nc2cc1NC(=O)c1cccs1 | - | - | 142.7 | - | - | -
COc1ccc(-c2cc3c(nn2)-c2ccccc2C3=O)cc1 | - | - | - | - | 93.8 | -
CSc1nnc(NC(=O)c2ccc(S(=O)(=O)N(C)C)cc2)s1 | - | . | - | - | 60.5 | -
COc1ccc(NC(=O)Nc2ccc(F)c(Cl)c2)cc1 | - | - | - | - | - | -
Cc1ccc(C)c(OCc2nc(-c3cccnc3)no2)c1 | - | - | - | - | - | -
COc1ccccc1C/C(N)=N/OC(=O)COc1cccc(C)c1C | - | - | - | - | - | -
Nc1ccc2oc(-c3cccc4ccccc34)nc2c1 | - | - | - | - | - | -
O=C(OCC(=O)C12CC3CC(CC(C3)C1)C2)c1cccnc1Cl | - | - | - | - | - | -
C(=C\c1ccccc1)/C=N/Nc1nc2ccccc2[nH]1 | - | - | 148 | 137 | 63 | 4.5
Cc1ccc(-c2noc(-c3ccccc3Br)n2)cc1 | - | - | 133 | 195 | 67 | 5.9
Cc1ccn2c(C(=O)N/N=C/c3ccc(CNC(=O)C(=O)Nc4ccc(C)c(C)c4)o3)c(C)nc2c1 | - | - | - | - | - | -
O=C(NC(=S)Nc1ccc(NC(=O)c2cccs2)cc1)c1cc2ccccc2o1 | - | - | - | - | - | -
C=CCn1c(C)cc(C(=O)CSc2nc3ccccc3[nH]2)c1C | - | - | - | - | 55 | -
Fc1cccc(/C=N/Nc2ccc3ccccc3n2)c1 | - | - | - | 225 | 71 | -
C(=N\Nc1nc2ccccc2[nH]1)/C1CCCCC1 | - | - | - | - | 74 | -
CSCc1nc2scc(-c3ccccc3)c2c(=O)[nH]1 | - | - | - | - | - | -
O=c1c2cc(-c3ccccc3)sc2ncn1/N=C/c1ccco1 | - | - | 128.7 | - | - | -
CN1C(=O)NC(c2cccc(O)c2)C(C(=O)c2cccs2)C1(O)C(F)(F)F (centres undefined) | - | - | - | 135 | - | -
Cc1ccnc(N2C(=O)c3ccccc3C2O)c1 (centres undefined) | - | - | - | 153 | - | -
CCCCCn1nc(C)c(/C=N/NC(=O)c2ccoc2C)c1C | - | - | - | - | - | -
CC(/C=N/NC(=O)c1cccs1)=C\c1ccccc1 | - | - | 134 | 188 | 76 | 8.5
Cc1nc(Nc2ccc(C(=O)O)cc2)sc1-c1ccccc1 | - | . | 131 | 160 | - | .
Nc1nc(Nc2ccc(Cl)cc2Cl)nc(C(F)(F)F)n1 | - | - | 140.2 | - | - | -
SMILES | FLuc stim CS | Rad51 HR inh | STAT1 activator | APP 5'UTR act | FLuc inhib CS | NF-kB neuron act
O=C(NCCc1ccccc1)c1ccccc1NC(=O)C1CCCO1 (centres undefined) | - | - | 134 | 158 | - | 3.4
O=C(CCl)Nc1cccc(-c2cnc3ccccc3n2)c1 | - | - | - | . | - | -
CC(C)(C)c1ccc(/C=C/C(=O)N2CCN(c3ncccn3)CC2)cc1 | - | - | - | - | - | -
O=C(Nc1nc2c(s1)CCCC2)C1COc2ccccc2O1 (centres undefined) | - | - | - | 147 | - | -
COc1cccc(NC(=O)C2(S(=O)(=O)c3ccc(Cl)cc3)CC2)c1 | . | - | . | . | . | .
COc1ccc(C(=O)/C=C/c2cn(CC(O)CN3CCOCC3)c3ccccc23)cc1 (centres undefined) | - | - | - | - | - | -
Cc1c(CCOC(=O)C23CC4CC(CC(C4)C2)C3)sc[n+]1CC#N | - | - | - | - | - | -
CC(C)c1ccc(NC(=O)c2sccc2-n2cccc2)cc1 | - | - | - | - | - | -
COc1ccc(-c2csc(Nc3cccnc3)n2)cc1 | - | - | 134 | - | - | -
COc1ccc(-n2c(C)cc(-c3cn4cccc(C)c4n3)c2C)cc1 | - | - | - | - | - | -
S=c1[nH]nc(COc2ccccc2)n1/N=C/C(Cl)=C/c1ccccc1 | - | - | - | - | - | -
CCCOc1ccc(C(=O)Nc2ccc(Cl)cn2)cc1 | - | - | - | 137 | 53 | 8.6
CCN=C1S/C(=C\c2ccc(-c3cccc(C(=O)O)c3)o2)C(=O)N1CC | - | - | - | 185 | - | -
Cc1ccc2nc(Nc3nc(CSc4nnc(C)s4)cc(=O)[nH]3)nc(C)c2c1 | - | - | 134.6 | - | - | -
COc1ccc(-c2nnnn2-c2ccc(F)cc2F)cc1 | - | - | - | - | - | 3.9
Cc1ccccc1-c1noc(-c2ccccc2F)n1 | - | - | 139 | - | - | 6.8
COc1ccc(NC(=O)Nc2ccc(Br)c(C)c2)cc1 | - | - | 145 | - | - | -
CC1=C/C(=N\OS(=O)(=O)c2ccccc2)C(C(C)C)=CC1=O | - | . | - | - | - | 5.9
c1ccc(-n2ncc3c(N4CCCCC4)ncnc32)cc1 | - | - | - | - | 89.3 | -
CC(=O)Nc1nc(COc2ccc3ccccc3c2)cs1 | - | - | - | - | - | -
NC(=O)c1cc(-c2ccccc2)nc2ccc(Br)cc12 | . | - | . | . | . | .
O=C(Nc1nc2ccccc2[nH]1)c1ccc(F)cc1 | - | - | - | - | 91.3 | -
N#C/C(=C/c1ccc(N2CCCCC2)cc1)c1cccc(F)c1 | - | - | - | - | - | -
CSc1nc2cc(Oc3cccc(Cl)c3Cl)c(Cl)cc2[nH]1 | - | - | . | . | - | .
CSCc1ccc(C(=O)Nc2ccc(C(N)=O)cc2)cc1 | - | - | 146.8 | - | - | -
SMILES | FLuc stim CS | Rad51 HR inh | STAT1 activator | APP 5'UTR act | FLuc inhib CS | NF-kB neuron act
Brc1ccc(-c2nc(-c3ccccc3)no2)o1 | - | - | 149.2 | 143.0 | - | 4.13
O=C(Nc1cccc([N+](=O)[O-])c1)Nc1cccs1 | - | - | - | - | - | -
CCc1ccc(S(=O)(=O)NC(=S)Nc2ccccc2)cc1 | - | . | - | - | - | -
O=[N+]([O-])c1ccccc1N/N=C/c1c[nH]c2ccccc12 | - | - | 151 | 173 | - | 4.2
COc1ccc2nc(-c3ccc(F)cc3)sc2c1 | . | - | . | . | . | .
Cc1ccccc1-c1noc(-c2ccc(O)cc2)n1 | - | - | 140 | 156 | - | 7.7
COc1cc(NC(=O)CSc2nc3ccccc3cc2C)c(C(=O)O)cc1OC | - | - | - | - | - | 8.7
CCOC(=O)c1sc(NC(=O)Nc2cccc(Cl)c2)cc1C | - | - | - | - | - | -
